Results: ChEMBL document CHEMBL2169831 (J Med Chem, 2011)
Calls of active or inactive are those of the source. The rule behind the calls is not given here.

Legend:
[1] = organism: Xenopus laevis; experiment: Inhibition of Xenopus laevis oocyte CNGA1/CNGB1 assessed as inhibition of cGMP-induced currents at +50 mV potential at 1 uM by patch-clamp method in presence of 100 uM cGMP
Method in brief: (§1)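 Heteromeric rod CNG channels from oocytes co-injected with CNGA1 and CNGB1 cRNA (33 ng:67 ng, 2:1), held at 16–18 °C and recorded 3–7 days later. Excised inside-out patches were stepped from 0 to −50 to +50 mV with sub-saturating cGMP (50 or 100 µM), with or without blocker. Currents without cGMP were subtracted and filtered at 300 Hz. Block was read at +50 mV.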

[2] = organism: Xenopus laevis; experiment: Inhibition of Xenopus laevis oocyte CNGA1/CNGB1 assessed as inhibition of currents at +50 mV potential at 2 uM by patch-clamp method in presence of 50 uM cGMP; method in brief: as §1
[3] = organism: Xenopus laevis; experiment: Inhibition of Xenopus laevis oocyte CNGA1/CNGB1 assessed as inhibition of cGMP-induced currents at +50 mV potential at 1 uM by patch-clamp method in presence of 50 uM cGMP; method in brief: as §1
[4] = organism: Xenopus laevis; experiment: Inhibition of Xenopus laevis oocyte CNGA1/CNGB1 assessed as inhibition of currents at +50 mV potential at 2 uM by patch-clamp method in presence of 100 uM cGMP; method in brief: as §1
[5] = Drug degradation in 0.1 M phosphate buffer at pH 7.4 assessed as human butyrylcholinestase-mediated compound hydrolysis rate at 50 uM during first 1 min by spectrophotometric analysis; details: pH 7.4, 1 min
[6] = Binding affinity to Xenopus laevis oocyte CNGA1/CNGB1 assessed as inhibition of 2 mM cGMP-induced currents at +50 mV potential at 5 uM by patch-clamp method; details: read-out: Kd(app)
Method in brief: (§2)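 Rod CNGA1 plus CNGB1 cRNA (2:1; 33 ng plus 67 ng) co-injected into stage IV–V Xenopus oocytes, held at 16–18 °C. Inside-out excised patches recorded 3–7 days after injection. Channels were maximally activated with 2 mM cGMP, and compound was added. Steps ran from 0 to −50 and +50 mV. Currents with no cGMP were subtracted, and KD was fitted to a single-site block equation (mean ± SD).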

[7] = Binding affinity to Xenopus laevis oocyte CNGA1/CNGB1 assessed as inhibition of 2 mM cGMP-induced currents at -50 mV potential at 5 uM by patch-clamp method; details: read-out: Kd(app); method in brief: as §2

Row | Compound | inhibition [1] | inhibition [2] | inhibition [3] | inhibition [4] | Drug degradation [5] | Kd [6] | Kd [7]
1 | CCCCNc1ccc(C(=O)OCCN(C)C)cc1 [TETRACAINE] | Active | Active | Active | Active | 132 nmol/min/mg |  | 
2 | CCCCNc1ccc(C(=S)NCCN(C)C)cc1 |  |  |  |  |  | 600 nM | 3900 nM
3 | CCCCNc1ccc(C(=O)NCCN(C)C)cc1 |  |  |  |  | 8.4 nmol/min/mg | 4400 nM | 28600 nM
4 | CCCCCCCCNc1ccc(C(=S)NCCN(C)C)cc1 |  |  |  |  |  | 700 nM | 1800 nM
5 | CCCCCCCCNc1ccc(C(=O)NCCN(C)C)cc1 |  |  |  |  | 1.2 nmol/min/mg |  | 
6 | CCCCCCCCNc1ccc(C(=O)OCCN(C)C)cc1 | Active | Active | Active | Active | 213 nmol/min/mg | 1000 nM | 2400 nM
